Test results taken from ChEMBL document CHEMBL1156534, “Hemopressin is an inverse agonist of CB1 cannabinoid receptors” (Proc Natl Acad Sci U S A, 2007).
The source made the active and inactive calls.

Key:
[1] = molecular target: Cannabinoid receptor 2 (Homo sapiens) (UniProt P34972); test: Antagonist activity at CB2 receptor expressed in SKNSH cells at 100 nM by ELISA relative to control; assay type: functional, cell-based; set-up: scale not given: the % may be the effect or the level left
[2] = molecular target: Cannabinoid receptor 1 (Homo sapiens) (UniProt P21554); test: Antagonist activity at CB1 receptor expressed in SKNSH cells at 100 nM by ELISA relative to control; assay type: functional, cell-based; set-up: scale not given: the % may be the effect or the level left
[3] = molecular target: Mu-type opioid receptor (Homo sapiens) (UniProt P35372); test: Antagonist activity at mu opioid receptor expressed in SKNSH cells assessed as blockade of DAMGO-induced increase in antibody recognition at 100 nM by ELISA relative to control; assay type: functional, cell-based; set-up: scale not given: the % may be the effect or the level left
Rattus norvegicus = test: Antihyperalgesic effects in Wistar rat assessed as reduction of carrageenan-induced paw pressure at 0.5 ug/kg, intrathecal after 3 hrs; assay type: functional, organism-based
Summary of the method: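 Male Wistar rats (200 g) received carrageenan 200 μg/paw intraplantar in saline into the right hind paw. Peptide was given at the same time: intraplantar 10 μg/paw, intrathecal 0.5 or 5 μg/kg, or oral 50 or 100 μg/kg; saline-treated rats served as controls. Paw-pressure withdrawal threshold (force ramp 16 g/s) was read at 0 and 3 h. n = 6–8.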

[4] = molecular target: Cannabinoid receptor 1 (Homo sapiens) (UniProt P21554); test: Antagonist activity at flag tagged recombinant CB1 receptor expressed in HEK293 cells assessed as blockade of Hu210-induced increase in phospho ERK1/2 level; assay type: functional, cell-based
Summary of the method: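 HEK-293 cells expressing Flag-tagged CB1 (2 × 10⁶ cells/well) were stimulated for 5 min with 100 nM Hu-210, with or without 10 μM antagonist. Phospho-ERK1/2 was quantified relative to untreated cells (100%). Mean ± SE of triplicate experiments.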

[5] = molecular target: Beta-2 adrenergic receptor (Homo sapiens) (UniProt P07550); test: Antagonist activity at beta2 adrenergic receptor expressed in SKNSH cells at 100 nM by ELISA relative to control; assay type: functional, cell-based; set-up: scale not given: the % may be the effect or the level left
[6] = molecular target: Delta-type opioid receptor (Homo sapiens) (UniProt P41143); test: Antagonist activity at delta opioid receptor expressed in SKNSH cells at 100 nM by ELISA relative to control; assay type: functional, cell-based; set-up: scale not given: the % may be the effect or the level left
[7] = molecular target: T1, B2 bradykinin receptor (Homo sapiens) (UniProt P30411); test: Antagonist activity at B2 bradykinin receptor expressed in SKNSH cells at 100 nM by ELISA; assay type: functional, cell-based; set-up: scale not given: the % may be the effect or the level left
T1 sequence (whole entry): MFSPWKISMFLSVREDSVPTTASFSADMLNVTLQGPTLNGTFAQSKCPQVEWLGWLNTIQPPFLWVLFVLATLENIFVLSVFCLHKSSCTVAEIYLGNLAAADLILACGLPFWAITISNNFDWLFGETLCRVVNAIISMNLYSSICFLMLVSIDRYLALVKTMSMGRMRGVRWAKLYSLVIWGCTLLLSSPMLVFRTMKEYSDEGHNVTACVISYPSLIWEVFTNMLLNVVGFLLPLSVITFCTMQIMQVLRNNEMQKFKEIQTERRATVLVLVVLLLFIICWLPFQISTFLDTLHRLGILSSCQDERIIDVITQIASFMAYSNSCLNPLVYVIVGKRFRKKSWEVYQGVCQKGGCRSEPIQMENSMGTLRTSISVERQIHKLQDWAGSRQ

[8] = molecular target: T2, Alpha-2A adrenergic receptor (Homo sapiens) (UniProt P08913); test: Antagonist activity at alpha2A adrenergic receptor expressed in SKNSH cells at 100 nM by ELISA relative to control; assay type: functional, cell-based; set-up: scale not given: the % may be the effect or the level left
T2 sequence (whole entry): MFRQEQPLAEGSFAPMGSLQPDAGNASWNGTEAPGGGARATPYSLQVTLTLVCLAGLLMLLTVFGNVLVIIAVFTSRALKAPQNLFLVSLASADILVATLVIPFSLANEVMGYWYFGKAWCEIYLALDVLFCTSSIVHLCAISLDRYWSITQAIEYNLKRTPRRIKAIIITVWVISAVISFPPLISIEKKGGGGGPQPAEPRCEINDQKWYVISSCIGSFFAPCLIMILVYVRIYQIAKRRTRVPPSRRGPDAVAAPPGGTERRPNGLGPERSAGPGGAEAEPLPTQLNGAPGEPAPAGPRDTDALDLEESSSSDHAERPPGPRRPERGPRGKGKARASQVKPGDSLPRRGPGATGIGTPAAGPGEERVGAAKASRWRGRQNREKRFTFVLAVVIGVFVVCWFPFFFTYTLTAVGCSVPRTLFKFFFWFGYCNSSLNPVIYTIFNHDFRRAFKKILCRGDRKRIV

[9] = molecular target: T2, Alpha-2A adrenergic receptor (Homo sapiens); test: Antagonist activity at alpha2A adrenergic receptor expressed in SKNSH cells assessed as blockade of clonidine-induced increase in antibody recognition at 100 nM by ELISA relative to control; assay type: functional, cell-based; set-up: scale not given: the % may be the effect or the level left
[10] = molecular target: Cannabinoid receptor 1 (Homo sapiens) (UniProt P21554); test: Antagonist activity at CB1 receptor expressed in Neuro 2A cells assessed as blockade of Hu210-mediated decrease in secreted alkaline phosphatase activity at 1 uM; assay type: functional, cell-based
Summary of the method: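 Neuro 2A cells co-expressing pCRE-SeAP and CB1 were serum-starved 16–18 h, then given 10 μM forskolin plus 100 nM Hu-210, with or without 1 μM peptide, for 6 h without serum. Secreted alkaline phosphatase in heat-treated supernatant was measured by CSPD luminescence. Mean ± SEM of sextuplicates, n = 2.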

[11] = molecular target: Mu-type opioid receptor (Homo sapiens) (UniProt P35372); test: Antagonist activity at mu opioid receptor expressed in HEK293 cells assessed as blockade of DAMGO-mediated decrease in secreted alkaline phosphatase activity at 1 uM after 6 hrs relative to control; assay type: functional, cell-based
Summary of the method: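 HEK-293 cells transiently co-transfected with pCRE-SeAP and a Flag-tagged receptor, 30,000 cells/well on poly-L-lysine. They were serum-starved 16–18 h, then exposed 6 h in serum-free medium to 10 μM forskolin (omitted for β2) plus the receptor agonist (100 nM), with or without peptide (1 μM). Heat-treated supernatant SeAP was read by CSPD chemiluminescence. Mean ± SEM, n = 6.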

[12] = molecular target: T1, B2 bradykinin receptor (Homo sapiens); test: Antagonist activity at B2 bradykinin receptor expressed in SKNSH cells assessed as blockade of bradykinin-induced increase in antibody recognition at 100 nM by ELISA; assay type: functional, cell-based; set-up: scale not given: the % may be the effect or the level left
[13] = molecular target: T3, Type-2 angiotensin II receptor (Homo sapiens) (UniProt P50052); test: Antagonist activity at AT2 angiotensin receptor expressed in SKNSH cells at 100 nM by ELISA; assay type: functional, cell-based; set-up: scale not given: the % may be the effect or the level left
T3 sequence (whole entry): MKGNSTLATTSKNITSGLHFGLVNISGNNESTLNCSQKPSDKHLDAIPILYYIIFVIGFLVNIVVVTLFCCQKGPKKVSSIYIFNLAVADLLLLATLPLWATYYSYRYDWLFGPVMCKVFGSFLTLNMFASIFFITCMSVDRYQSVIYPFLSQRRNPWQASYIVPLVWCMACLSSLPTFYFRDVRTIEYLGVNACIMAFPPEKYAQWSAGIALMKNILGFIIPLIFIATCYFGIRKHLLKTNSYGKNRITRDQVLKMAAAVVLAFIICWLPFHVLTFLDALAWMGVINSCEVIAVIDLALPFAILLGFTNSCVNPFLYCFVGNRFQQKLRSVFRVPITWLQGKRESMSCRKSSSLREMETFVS

Cannabinoid receptor 1 (Homo sapiens), sequence (P21554 whole entry): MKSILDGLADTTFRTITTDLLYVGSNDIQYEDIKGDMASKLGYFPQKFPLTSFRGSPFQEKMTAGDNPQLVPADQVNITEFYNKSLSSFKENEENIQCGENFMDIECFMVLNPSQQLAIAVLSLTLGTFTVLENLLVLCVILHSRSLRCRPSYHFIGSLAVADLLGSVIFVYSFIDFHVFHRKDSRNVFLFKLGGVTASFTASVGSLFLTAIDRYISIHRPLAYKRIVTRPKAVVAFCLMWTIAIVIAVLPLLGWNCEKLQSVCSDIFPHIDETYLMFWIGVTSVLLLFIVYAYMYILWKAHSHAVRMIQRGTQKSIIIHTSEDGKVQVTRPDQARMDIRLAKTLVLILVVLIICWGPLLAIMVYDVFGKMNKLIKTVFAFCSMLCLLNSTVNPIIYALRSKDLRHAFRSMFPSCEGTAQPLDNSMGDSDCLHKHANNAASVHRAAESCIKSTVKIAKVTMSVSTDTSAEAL
Mu-type opioid receptor (Homo sapiens), sequence (P35372 whole entry): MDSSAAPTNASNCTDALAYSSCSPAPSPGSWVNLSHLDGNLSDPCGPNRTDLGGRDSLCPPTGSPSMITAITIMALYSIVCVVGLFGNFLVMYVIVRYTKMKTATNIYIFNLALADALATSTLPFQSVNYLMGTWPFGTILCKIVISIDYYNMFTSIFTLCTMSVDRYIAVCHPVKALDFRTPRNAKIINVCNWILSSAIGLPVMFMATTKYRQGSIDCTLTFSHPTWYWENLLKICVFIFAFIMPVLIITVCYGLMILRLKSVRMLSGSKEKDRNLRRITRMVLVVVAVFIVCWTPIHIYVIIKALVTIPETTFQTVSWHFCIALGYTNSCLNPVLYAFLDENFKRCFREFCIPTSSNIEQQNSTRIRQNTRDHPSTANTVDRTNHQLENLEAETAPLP
Delta-type opioid receptor (Homo sapiens), sequence (P41143 whole entry): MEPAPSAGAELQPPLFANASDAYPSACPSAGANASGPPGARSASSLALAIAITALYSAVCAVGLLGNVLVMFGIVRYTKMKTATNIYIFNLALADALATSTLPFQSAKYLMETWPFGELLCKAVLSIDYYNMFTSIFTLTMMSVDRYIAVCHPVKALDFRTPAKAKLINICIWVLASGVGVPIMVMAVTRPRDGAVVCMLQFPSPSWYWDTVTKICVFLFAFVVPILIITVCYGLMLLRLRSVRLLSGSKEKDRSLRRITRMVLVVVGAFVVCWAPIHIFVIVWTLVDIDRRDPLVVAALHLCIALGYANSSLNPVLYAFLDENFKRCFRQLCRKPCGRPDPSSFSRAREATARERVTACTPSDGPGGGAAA
Cannabinoid receptor 2 (Homo sapiens), sequence (P34972 whole entry): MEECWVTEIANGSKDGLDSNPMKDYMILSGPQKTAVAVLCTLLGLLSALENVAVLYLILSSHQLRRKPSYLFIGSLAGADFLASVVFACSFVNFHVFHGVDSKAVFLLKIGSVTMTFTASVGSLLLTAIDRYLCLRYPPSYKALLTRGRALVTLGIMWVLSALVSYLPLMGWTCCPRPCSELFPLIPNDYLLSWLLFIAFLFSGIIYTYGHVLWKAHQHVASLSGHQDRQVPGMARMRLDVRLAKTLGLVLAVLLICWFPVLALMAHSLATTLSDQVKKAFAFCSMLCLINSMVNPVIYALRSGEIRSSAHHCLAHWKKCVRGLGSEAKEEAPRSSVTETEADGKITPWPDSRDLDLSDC
Beta-2 adrenergic receptor (Homo sapiens), sequence (P07550 whole entry, looked up): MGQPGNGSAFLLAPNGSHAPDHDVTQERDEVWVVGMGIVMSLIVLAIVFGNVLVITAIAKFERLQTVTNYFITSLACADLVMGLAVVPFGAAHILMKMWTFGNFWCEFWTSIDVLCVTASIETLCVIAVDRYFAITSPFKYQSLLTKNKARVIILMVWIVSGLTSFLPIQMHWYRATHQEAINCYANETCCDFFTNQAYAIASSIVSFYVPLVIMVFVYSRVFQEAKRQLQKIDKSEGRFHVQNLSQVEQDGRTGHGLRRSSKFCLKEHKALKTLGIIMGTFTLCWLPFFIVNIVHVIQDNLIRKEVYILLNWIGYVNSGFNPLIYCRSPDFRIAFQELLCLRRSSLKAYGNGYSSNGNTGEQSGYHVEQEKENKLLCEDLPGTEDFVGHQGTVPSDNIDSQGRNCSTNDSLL

- Activity [1]: 103%
- Activity [2]: 72%
- Activity [3]: 141%
- Activity [4]: Active
- Activity [5]: 104%
- Activity [6]: 101%
- Activity [7]: 103%
- Activity [8]: 103%
- Activity [9]: 130%
- Activity [10]: Active
- Activity [11]: 0.61
- Activity [12]: 149%
- Activity [13]: 100%
Structure (SMILES): CC(C)C[C@H](NC(=O)[C@H](Cc1ccccc1)NC(=O)[C@H](CCCCN)NC(=O)[C@H](Cc1ccccc1)NC(=O)[C@H](CC(N)=O)NC(=O)[C@@H](NC(=O)[C@@H]1CCCN1)C(C)C)C(=O)N[C@@H](CO)C(=O)N[C@@H](Cc1cnc[nH]1)C(=O)O [HEMOPRESSIN]
- Activity (Rattus norvegicus): Active
